Series [1] concerns the target Protein kinase C gamma type (Homo sapiens, UniProt P05129). The series can be described thus: Inhibition of Protein kinase C gamma.
Series [2] concerns the target Proto-oncogene tyrosine-protein kinase Src (Homo sapiens, UniProt P12931). The series can be described thus: Inhibition of src kinase.
Series [3] can be described thus: Effective concentration for 50% inhibition of endothelial cell based plasminogen activity relative to control by beta-PDBu stimulation. The format is functional. Put shortly: (§1)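 Bovine retinal capillary endothelial cells (passages 3–10), grown to confluence (10⁵ cells/well) in EGM with 10% FBS, switched to DME/10% FBS 24 h before assay; treated with 4β-PDBu plus compound in DMSO, 37 °C, 48 h. Lysate (25 mM NH₄OH, 0.5% Triton X-100) incubated with plasminogen and 1 mM chromogenic substrate, 25 °C 45 min, A410 against urokinase/tPA standard curve.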

Series [4] is described as follows: Inhibition of Bovine heart cAMP-dependent protein kinase. Set-up: species or system Bos taurus. Put shortly: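 Bovine heart cAMP-dependent kinase catalytic subunit with 200 µg/mL histone type HL substrate in 20 mM HEPES pH 7.5, 10 mM MgCl₂, 30 µM [γ-³²P]ATP; inhibitor in DMSO; 30 °C, 10 min; TCA-stopped, precipitate filtered and scintillation-counted. Average of at least three independent determinations from eight-point titration curves.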

Series [5] has as its target T1, Protein kinase C epsilon type (Homo sapiens, UniProt Q02156).
T1 sequence (Q02156 whole entry): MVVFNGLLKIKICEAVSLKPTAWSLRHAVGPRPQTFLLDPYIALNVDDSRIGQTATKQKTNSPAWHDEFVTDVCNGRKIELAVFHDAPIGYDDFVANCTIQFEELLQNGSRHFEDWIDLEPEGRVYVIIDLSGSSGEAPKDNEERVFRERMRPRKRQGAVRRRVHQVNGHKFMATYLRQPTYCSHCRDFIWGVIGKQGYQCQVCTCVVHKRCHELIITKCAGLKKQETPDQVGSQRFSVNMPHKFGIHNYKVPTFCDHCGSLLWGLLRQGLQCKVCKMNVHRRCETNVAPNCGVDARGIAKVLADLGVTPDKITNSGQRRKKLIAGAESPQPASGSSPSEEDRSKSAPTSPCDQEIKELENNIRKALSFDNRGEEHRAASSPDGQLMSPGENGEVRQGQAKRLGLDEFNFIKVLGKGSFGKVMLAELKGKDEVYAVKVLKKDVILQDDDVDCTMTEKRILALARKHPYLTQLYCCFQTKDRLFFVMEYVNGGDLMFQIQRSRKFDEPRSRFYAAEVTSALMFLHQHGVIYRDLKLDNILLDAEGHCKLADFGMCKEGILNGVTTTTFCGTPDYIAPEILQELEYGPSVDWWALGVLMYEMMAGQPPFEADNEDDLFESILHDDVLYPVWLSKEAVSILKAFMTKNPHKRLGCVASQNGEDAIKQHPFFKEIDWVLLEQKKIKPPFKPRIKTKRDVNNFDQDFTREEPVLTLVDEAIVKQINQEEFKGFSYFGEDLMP
As to the kind of experiment: Inhibition of Protein kinase C epsilon.

The nature of series [6]: Inhibition of rat brain Casein kinase II.
For series [7], the target named is Protein kinase C eta type (Homo sapiens, UniProt P24723). The series can be described thus: Inhibition of Protein kinase C eta.
In series [8] the target is T2, Protein kinase C zeta type (Homo sapiens, UniProt Q05513).
T2 sequence (Q05513 whole entry): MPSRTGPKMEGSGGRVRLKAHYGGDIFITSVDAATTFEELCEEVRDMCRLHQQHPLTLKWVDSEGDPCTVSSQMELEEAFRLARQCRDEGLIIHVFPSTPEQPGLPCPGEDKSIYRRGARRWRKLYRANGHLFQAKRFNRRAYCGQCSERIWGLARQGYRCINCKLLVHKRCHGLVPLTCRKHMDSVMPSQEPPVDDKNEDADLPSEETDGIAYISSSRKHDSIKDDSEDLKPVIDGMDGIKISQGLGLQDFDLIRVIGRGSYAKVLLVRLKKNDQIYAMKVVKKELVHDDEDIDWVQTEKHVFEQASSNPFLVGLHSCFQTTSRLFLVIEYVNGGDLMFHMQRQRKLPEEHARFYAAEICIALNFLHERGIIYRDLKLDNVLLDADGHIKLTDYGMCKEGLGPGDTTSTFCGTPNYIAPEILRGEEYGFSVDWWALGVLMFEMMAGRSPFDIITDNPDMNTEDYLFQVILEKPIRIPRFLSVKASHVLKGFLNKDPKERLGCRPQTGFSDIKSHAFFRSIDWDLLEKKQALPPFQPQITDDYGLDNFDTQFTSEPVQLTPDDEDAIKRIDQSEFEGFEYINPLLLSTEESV
As to the kind of experiment: Inhibition of Protein kinase C zeta.

Series [9] in a line: Effective dose against plasminogen activator activity stimulated by phorbol ester in endothelial cells. Format: functional. Conditions: Endothelial cell; read-out: ED50 (the source's name).
Series [10] deals with Protein kinase C (PKC). The series can be described thus: (§2) Inhibition of rat brain Protein kinase C.
Series [11] concerns the target Protein kinase C delta type (Homo sapiens, UniProt Q05655). The series can be described thus: Inhibition of Protein kinase C delta.
Series [12] addresses Protein kinase C alpha type (Homo sapiens, UniProt P17252). As to the kind of experiment: Inhibition of Protein kinase C alpha.
For series [13], the target named is T3, Protein kinase C beta type (Homo sapiens, UniProt P05771). As to the kind of experiment: Inhibition of Protein kinase C beta 1.
For series [14], the target named is T3, Protein kinase C beta type. The series can be described thus: Inhibition of Protein kinase C beta 2.
Series [15] can be described thus: Concentration for 50% cell death determined by lysosomal staining in the neutral red viability assay. Conditions: read-out: Tox50. Put shortly: (§3)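 Bovine retinal capillary endothelial cells, passages 3–10, were grown to confluence (10⁵ cells/well) in EGM with 10% FBS. Medium was switched to DME with 10% FBS 24 h before the assay. Compound in DMSO was added for 48 h at 37 °C. Viability was read by neutral red lysosomal staining, and the value is the concentration giving 50% cell death.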

A short description of series [16]: Effective concentration for 50% inhibition of endothelial cell- based plasminogen activator activity relative to control by beta-PDBu stimulation. Format: functional. The essentials: as §1
Series [17] in a line: Inhibition of purified mammalian brain calcium [Ca(2+)]/Calmodulin dependent kinase.
Series [18] is described as follows: Effective concentration for 50% inhibition of Endothelial cell- based plasminogen activator activity relative to control by beta-PDBu stimulation. Format: functional. Put shortly: as §1
The target in series [19] is Protein kinase C (PKC). Described as §2. The essentials:
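Purified rat-brain PKC was used as enzyme. Values are averages of at least three independent determinations, each from an eight-point titration curve.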
The source holds these as a separate data set.

Series [20] is described as follows: Concentration for 50% cell death determined by lysosomal staining in the neutral red viability assay. The settings on record: read-out: Tox50. The essentials: as §3

Bounds are passed on as bounds.

Ten compounds from ChEMBL document CHEMBL1129363, “(S)-13-[(dimethylamino)methyl]-10,11,14,15-tetrahydro-4,9:16, 21-dimetheno-1H, 13H-dibenzo[e,k]pyrrolo[3,4-h][1,4,13]oxadiazacyclohexadecene-1,3(2H)-d ione (LY333531) and related analogues: isozyme selective inhibitors of protein kinase C beta” (J Med Chem, 1996) can be followed below.

Sequence of Protein kinase C delta type (Q05655 whole entry): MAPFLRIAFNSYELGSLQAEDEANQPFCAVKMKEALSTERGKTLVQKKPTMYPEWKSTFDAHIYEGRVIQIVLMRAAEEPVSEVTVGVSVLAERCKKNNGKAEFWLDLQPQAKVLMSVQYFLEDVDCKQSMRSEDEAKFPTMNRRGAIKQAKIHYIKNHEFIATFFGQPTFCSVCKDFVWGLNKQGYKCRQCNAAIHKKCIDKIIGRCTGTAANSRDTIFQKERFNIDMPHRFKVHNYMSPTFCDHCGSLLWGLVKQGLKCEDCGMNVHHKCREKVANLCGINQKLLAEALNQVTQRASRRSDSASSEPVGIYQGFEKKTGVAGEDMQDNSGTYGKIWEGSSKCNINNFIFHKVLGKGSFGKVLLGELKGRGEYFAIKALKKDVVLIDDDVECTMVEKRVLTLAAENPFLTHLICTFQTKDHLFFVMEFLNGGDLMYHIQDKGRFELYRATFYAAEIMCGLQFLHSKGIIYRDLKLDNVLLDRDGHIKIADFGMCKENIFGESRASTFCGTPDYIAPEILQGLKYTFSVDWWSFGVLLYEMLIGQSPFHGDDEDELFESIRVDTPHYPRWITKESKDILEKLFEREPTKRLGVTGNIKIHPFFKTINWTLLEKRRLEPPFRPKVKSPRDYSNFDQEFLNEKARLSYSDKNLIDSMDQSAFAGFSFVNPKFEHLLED
Sequence of Proto-oncogene tyrosine-protein kinase Src (P12931 2-536 limits assumed): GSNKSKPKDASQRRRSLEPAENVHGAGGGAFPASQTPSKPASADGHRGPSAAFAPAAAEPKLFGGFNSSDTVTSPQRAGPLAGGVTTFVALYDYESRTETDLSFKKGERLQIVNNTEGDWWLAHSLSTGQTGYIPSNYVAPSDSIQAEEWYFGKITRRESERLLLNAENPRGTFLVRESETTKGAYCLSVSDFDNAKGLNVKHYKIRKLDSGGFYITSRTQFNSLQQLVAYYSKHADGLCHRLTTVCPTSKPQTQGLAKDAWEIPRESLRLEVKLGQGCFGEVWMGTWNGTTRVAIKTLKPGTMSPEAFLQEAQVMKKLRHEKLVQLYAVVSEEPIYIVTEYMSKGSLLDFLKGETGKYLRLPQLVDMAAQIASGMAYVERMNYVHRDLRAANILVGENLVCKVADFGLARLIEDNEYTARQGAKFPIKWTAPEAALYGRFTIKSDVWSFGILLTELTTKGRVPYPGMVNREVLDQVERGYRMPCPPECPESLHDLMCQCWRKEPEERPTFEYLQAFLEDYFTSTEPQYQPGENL
Sequence of Protein kinase C eta type (P24723 whole entry): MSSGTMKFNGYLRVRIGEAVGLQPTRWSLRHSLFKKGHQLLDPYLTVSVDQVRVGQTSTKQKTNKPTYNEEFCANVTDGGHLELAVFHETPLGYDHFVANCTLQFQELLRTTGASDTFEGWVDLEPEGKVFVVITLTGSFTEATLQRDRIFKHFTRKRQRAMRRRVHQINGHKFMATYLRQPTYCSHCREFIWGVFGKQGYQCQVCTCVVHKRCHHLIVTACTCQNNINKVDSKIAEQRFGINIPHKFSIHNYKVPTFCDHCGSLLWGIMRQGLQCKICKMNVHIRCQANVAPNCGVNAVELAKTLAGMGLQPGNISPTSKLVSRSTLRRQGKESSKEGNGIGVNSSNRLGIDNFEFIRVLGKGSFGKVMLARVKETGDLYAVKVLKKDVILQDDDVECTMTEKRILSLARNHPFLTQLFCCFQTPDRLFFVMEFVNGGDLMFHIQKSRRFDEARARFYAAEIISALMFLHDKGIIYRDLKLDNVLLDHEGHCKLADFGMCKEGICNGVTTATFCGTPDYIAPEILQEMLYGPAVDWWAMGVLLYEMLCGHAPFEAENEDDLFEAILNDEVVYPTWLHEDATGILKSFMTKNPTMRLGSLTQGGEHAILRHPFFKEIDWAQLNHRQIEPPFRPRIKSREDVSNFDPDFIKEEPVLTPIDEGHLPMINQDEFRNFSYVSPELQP
T3 sequence (P05771 whole entry): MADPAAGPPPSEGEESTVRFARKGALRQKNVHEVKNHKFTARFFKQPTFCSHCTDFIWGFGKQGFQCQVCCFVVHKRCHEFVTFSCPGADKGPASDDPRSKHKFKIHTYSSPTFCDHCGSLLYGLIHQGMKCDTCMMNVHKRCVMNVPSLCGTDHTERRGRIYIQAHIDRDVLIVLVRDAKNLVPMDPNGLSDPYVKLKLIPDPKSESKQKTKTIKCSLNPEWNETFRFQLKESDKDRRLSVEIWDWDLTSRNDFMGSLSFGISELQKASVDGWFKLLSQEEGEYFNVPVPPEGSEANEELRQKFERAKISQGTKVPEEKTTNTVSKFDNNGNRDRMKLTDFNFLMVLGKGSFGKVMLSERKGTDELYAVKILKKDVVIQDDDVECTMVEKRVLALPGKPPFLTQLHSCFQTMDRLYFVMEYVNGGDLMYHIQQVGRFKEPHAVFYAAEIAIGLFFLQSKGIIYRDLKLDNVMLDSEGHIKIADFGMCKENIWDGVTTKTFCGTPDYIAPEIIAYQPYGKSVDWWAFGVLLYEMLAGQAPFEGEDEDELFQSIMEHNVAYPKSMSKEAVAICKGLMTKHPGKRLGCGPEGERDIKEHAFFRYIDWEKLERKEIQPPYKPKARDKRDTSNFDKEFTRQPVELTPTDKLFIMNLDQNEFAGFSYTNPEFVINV

The IC50 is the concentration at which inhibition is half-maximal. Turning to `O=C1NC(=O)C2=C1c1cn(c3ccccc13)CCO[C@H](CO)CCn1cc2c2ccccc21`, the IC50 was 2000 nM in series [1]; above 100000 nM in [2]; above 100000 nM in series [4]; 79000 nM in series [5]; above 100000 nM in [6]; 300 nM in [7]. For the same compound, the IC50 in series [8] came to 8700 nM. Also, the EC50 in series [3] and in series [9] was 3000 nM each time.
In the case of `O=C1NC(=O)C2=C1c1cn(c3ccccc13)CCO[C@H](CNCc1ccccc1)CCn1cc2c2ccccc21`, the IC50 was 6500 nM in series [1]; 4200 nM against Protein kinase C (PKC) [10]; 7800 nM in series [11]; above 100000 nM in [2]; 6300 nM in series [12]; 330 nM in series [13]. In addition, the half-maximal inhibitory concentration (IC50) is above 100000 nM in series [4]; 310 nM in series [14]; 57000 nM in [5]; above 100000 nM in [6]; 2500 nM in series [7]; 54000 nM in series [8]. Further, in series [15], the CC50 is above 20000 nM. Besides, the EC50 in series [9] and in series [16] was 4300 nM each time.
In the case of `CNC[C@@H]1CCn2cc(c3ccccc32)C2=C(C(=O)NC2=O)c2cn(c3ccccc23)CCO1`, the half-inhibitory concentration (IC50) in series [1] was 270 nM; in [11], 170 nM; in series [4] it was 49000 nM; in series [5] it was 1100 nM; in [7] it was 31 nM. Moreover, the EC50 in series [9] and in series [16] was 240 nM each time.
As to `O=C1NC(=O)C2=C1c1cn(c3ccccc13)CCO[C@H](CN1CCCC1)CCn1cc2c2ccccc21`, the IC50 was 2200 nM in series [1]; 3300 nM in series [11]; 11000 nM in series [2]; 3500 nM in [12]; above 100000 nM in [4]; 3800 nM in series [5]. The results for the IC50 in series [6], in series [7] and in series [17] were above 100000 nM, 350 nM and 5300 nM, respectively. Also, the CC50 in series [15] was above 10000 nM. The EC50 in [9] and in series [16] was 550 nM each time.
On to `CN[C@@H]1C[C@H]2O[C@@](C)([C@@H]1OC)n1c3ccccc3c3c4c(c5c6ccccc6n2c5c31)C(=O)NC4` [STAUROSPORINE], for which the CC50 in series [15] was below 20 nM. The IC50 in series [17] came out at 4 nM.
With `CN1CCN(C[C@@H]2CCn3cc(c4ccccc43)C3=C(C(=O)NC3=O)c3cn(c4ccccc34)CCO2)CC1`, the IC50 in [1] was 3200 nM; in series [11] it was 2800 nM; in series [13], 30 nM; in [14], 24 nM; in series [5] it was above 5000 nM; in series [7] it was 2000 nM. This compound returned an IC50 in [8] above 5000 nM. In addition, the EC50 in series [18] and in [9] was 550 nM throughout. In addition, in [15], the CC50 is above 20000 nM.
Take `CN(C)C[C@@H]1CCn2cc(c3ccccc32)C2=C(C(=O)NC2=O)c2cn(c3ccccc23)CCO1` [RUBOXISTAURIN]: the IC50 in series [1] is 300 nM; against Protein kinase C (PKC) [19] it was 320 nM; in series [4], above 100000 nM; in [6] it was above 100000 nM; in series [7] it was 52 nM; in series [17], 6200 nM. Moreover, the CC50 in series [20] was above 20000 nM. Besides, in series [9], the EC50 was 210 nM.
Consider `O=C1NC(=O)C2=C1c1cn(c3ccccc13)CCO[C@H](CN1CCOCC1)CCn1cc2c2ccccc21`, for which the IC50 was 2500 nM in [1]; 2000 nM in series [11]; 49 nM in series [13]; 38 nM in series [14]; above 5000 nM in series [5]; 1700 nM in series [7]. For the same compound, the IC50 in series [8] is above 5000 nM. Besides, the CC50 in [15] was above 20000 nM. The EC50 in series [9] was 3500 nM.
For `O=C1NC(=O)C2=C1c1cn(c3ccccc13)CCO[C@H](CNS(=O)(=O)c1ccccc1)CCn1cc2c2ccccc21`, the IC50 is above 5000 nM in series [1]; 10000 nM on Protein kinase C (PKC) [10]; 880 nM in series [11]; above 100000 nM in series [2]; above 5000 nM in series [12]; above 100000 nM in [4]. The 50% inhibitory concentration (IC50) in series [5] was above 5000 nM; in [6] it was above 100000 nM; in [7], 1900 nM; in [8], above 5000 nM. For the same compound, in series [15], the CC50 was above 2000 nM. The EC50 in series [9] and in series [16] was above 2000 nM throughout.
As for `NC[C@@H]1CCn2cc(c3ccccc32)C2=C(C(=O)NC2=O)c2cn(c3ccccc23)CCO1`, the IC50 in series [1] was 2100 nM; in [11], 2600 nM; in series [2] it was 89000 nM; in series [12] it was 1100 nM; in series [4] it was 83000 nM; in [5], above 5000 nM. Further, the figures for the IC50 in series [6], in [7] and in [17] were above 100000 nM, 240 nM and 2700 nM, respectively. For the same compound, in [15], the CC50 is above 20000 nM. In addition, the EC50 in series [9] and in series [16] was 7500 nM each time.
